Laboratory results from ChEMBL document CHEMBL4433205, “Dual Pharmacophores Explored via Structure-Activity Relationship (SAR) Matrix: Insights into Potent, Bifunctional Opioid Ligand Design” (J Med Chem, 2019).
Activity calls are given as the source filed them.

How the values were obtained:
Mus musculus [1] = test: Antinociceptive activity in C57BL/6 mouse assessed as increase in latency to tail withdrawal up to 10 mg/kg, ip administered at 30 mins interval measured during compound dosing by warm water tail withdrawal assay relative to control; format: functional
Summary of the method: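 Male C57BL/6 mice, 20–30 g, 8–16 weeks. Saline ip, baseline latency 30 min later; then cumulative ip doses 1, 3.2, 10 mg/kg in 5% DMSO/saline at 30 min intervals, latency read 30 min after each. Tail tip (2–3 cm) in 50°C water, 20 s cutoff; expressed as % MPE (MPE = 20 s).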

Mus musculus [2] = test: Antinociceptive activity in C57BL/6 mouse assessed as increase in latency to tail withdrawal by measuring time of action at 10 mg/kg, ip administered as bolus dose by warm water tail withdrawal assay; format: functional
Summary of the method: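 Male C57BL/6 mice; saline ip, baseline 30 min later, then single 10 mg/kg ip bolus in 5% DMSO/saline. Tail withdrawal in 50°C water (20 s cutoff) at 5, 15, 30 min and every 30 min until return to baseline; duration = time from dosing to baseline return, done only for fully active compounds.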

[3] = Lipophilicity, log P of the compound; format: physicochemical; settings: octanol/water
[4] = biological target: Delta-type opioid receptor (Rattus norvegicus) (UniProt P33533); test: Agonist activity at rat delta opioid receptor expressed in rat C6 cell membranes assessed as stimulation of [35S]GTPgammaS binding incubated for 1 hr relative to DPDPE; format: functional
[5] = biological target: Mu-type opioid receptor (Rattus norvegicus) (UniProt P33535); test: Agonist activity at rat mu opioid receptor expressed in rat C6 glioma cell membranes assessed as stimulation of [35S]GTPgammaS binding measured after 1 hr relative to DAMGO; format: functional
[6] = biological target: T1, Kappa-type opioid receptor (Homo sapiens, UniProt P41145); test: Agonist activity at human kappa opioid receptor expressed in CHO cell membranes assessed as stimulation of [35S]GTPgammaS binding measured after 1 hr; format: functional
[7] = biological target: T1, Kappa-type opioid receptor; test: Agonist activity at human kappa opioid receptor expressed in CHO cell membranes assessed as stimulation of [35S]GTPgammaS binding to G protein incubated for 1 hr relative to U69,593; format: functional
[8] = biological target: T2, Delta-type opioid receptor (Rattus norvegicus, UniProt P33533); test: Agonist activity at rat delta opioid receptor expressed in rat C6 cell membranes assessed as stimulation of [35S]GTPgammaS binding measured after 1 hr; format: functional
Mu-type opioid receptor [9] = biological target: T3, Mu-type opioid receptor (Rattus norvegicus, UniProt P33535); test: (§1) Agonist activity at rat mu opioid receptor expressed in rat C6 cell membranes assessed as stimulation of [35S]GTPgammaS binding measured after 1 hr; format: functional
Summary of the method: (§2)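 Membranes (10–20 μg protein/tube) from stably transfected cells incubated 1 h at 25°C in 50 mM Tris-HCl, 100 mM NaCl, 5 mM MgCl2, pH 7.4, with 0.1 nM [35S]-GTPγS, 30 μM GDP and varying test concentrations; filtration, scintillation counting.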

Rattus norvegicus = organism: Rattus norvegicus; test: Selectivity ratio of Ki for rat delta opioid receptor expressed in rat C6 cell membranes to Ki for rat mu opioid receptor expressed in rat C6 cell membranes; format: cell-based
Summary of the method: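 Competition binding against 0.2 nM [3H]-diprenorphine, using C6 membranes expressing rat MOR or rat DOR (20 μg protein/tube). Run in 50 mM Tris-HCl pH 7.4, 1 h at room temperature with shaking, then filtration and scintillation counting. Nonspecific binding with 10 μM naloxone.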

[10] = biological target: T1, Kappa-type opioid receptor; test: Displacement of [3H]diprenorphine from human kappa opioid receptor expressed in CHO cell membranes measured after 1 hr by liquid scintillation counting method
Summary of the method: (§3)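 Competition with 0.2 nM [3H]-diprenorphine on membranes (20 μg protein/tube) from stably transfected cells in 50 mM Tris-HCl pH 7.4, 1 h at room temperature with shaking; GF/C filtration, three washes, scintillation counting. Nonspecific binding defined with 10 μM naloxone.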

[11] = biological target: T2, Delta-type opioid receptor; test: Displacement of [3H]diprenorphine from rat delta opioid receptor expressed in rat C6 cell membranes measured after 1 hr by liquid scintillation counting method
Mu-type opioid receptor [12] = biological target: T3, Mu-type opioid receptor; test: Displacement of [3H]diprenorphine from rat mu opioid receptor expressed in rat C6 cell membranes measured after 1 hr by liquid scintillation counting method; summary of the method: as §3
[13] = biological target: Mu-type opioid receptor (Rattus norvegicus) (UniProt P33535); test: as §1; format: functional; summary of the method: as §2
[14] = biological target: Delta-type opioid receptor (Rattus norvegicus) (UniProt P33533); test: Agonist activity at rat delta opioid receptor expressed in C6 cell membranes assessed as stimulation of [35S]GTPgammaS binding at 1 uM incubated for 1 hr relative to SNC80; format: functional
Summary of the method: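 Rat DOR in C6 glioma membranes, [35S]-GTPγS binding (0.1 nM, 30 μM GDP, 1 h, 25°C). SNC80 concentration–response run alone and with 1 μM test compound present; stimulation expressed relative to SNC80. Ke = compound concentration/(EC50 shift − 1). Mean of ≥3 assays in duplicate.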

[15] = biological target: Delta-type opioid receptor (Rattus norvegicus) (UniProt P33533); test: Antagonist activity at rat delta opioid receptor expressed in rat C6 cell membranes assessed as inhibition of SNC80-induced [35S] GTPgammaS binding measured after 1 hr; format: functional
Summary of the method: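 Membranes from rat C6 glioma cells stably expressing rat DOR; [35S]-GTPγS (0.1 nM) binding stimulated by SNC80 concentration–response, alone or with test compound at 1 μM, 1 h at 25°C in 50 mM Tris-HCl, 100 mM NaCl, 5 mM MgCl2, pH 7.4, with 30 μM GDP; filtration and scintillation counting.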

Delta-type opioid receptor (Rattus norvegicus), sequence (P33533 whole entry): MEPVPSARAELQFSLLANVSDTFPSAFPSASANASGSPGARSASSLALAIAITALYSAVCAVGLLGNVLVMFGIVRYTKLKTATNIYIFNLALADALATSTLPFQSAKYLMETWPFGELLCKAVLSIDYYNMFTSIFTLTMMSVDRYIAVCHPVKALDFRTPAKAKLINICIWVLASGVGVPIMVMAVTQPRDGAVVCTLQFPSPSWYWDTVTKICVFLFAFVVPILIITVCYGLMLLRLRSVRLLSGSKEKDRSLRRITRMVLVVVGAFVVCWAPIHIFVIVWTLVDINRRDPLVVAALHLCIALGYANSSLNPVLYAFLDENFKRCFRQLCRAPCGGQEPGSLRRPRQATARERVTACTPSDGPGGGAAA
T2 sequence (P33533 whole entry): as above
Mu-type opioid receptor (Rattus norvegicus), sequence (P33535 whole entry): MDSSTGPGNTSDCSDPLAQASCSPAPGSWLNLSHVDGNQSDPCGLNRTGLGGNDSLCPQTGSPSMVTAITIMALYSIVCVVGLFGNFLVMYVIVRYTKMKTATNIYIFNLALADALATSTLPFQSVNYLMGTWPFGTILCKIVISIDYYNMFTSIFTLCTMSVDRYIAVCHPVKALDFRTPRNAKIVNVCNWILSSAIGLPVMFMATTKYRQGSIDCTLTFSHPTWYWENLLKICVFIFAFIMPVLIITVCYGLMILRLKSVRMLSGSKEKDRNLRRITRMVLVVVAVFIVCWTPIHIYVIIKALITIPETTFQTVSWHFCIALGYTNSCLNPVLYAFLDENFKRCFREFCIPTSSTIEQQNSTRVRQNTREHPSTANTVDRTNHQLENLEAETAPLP
T3 sequence (P33535 whole entry): as above
T1 sequence (P41145 whole entry): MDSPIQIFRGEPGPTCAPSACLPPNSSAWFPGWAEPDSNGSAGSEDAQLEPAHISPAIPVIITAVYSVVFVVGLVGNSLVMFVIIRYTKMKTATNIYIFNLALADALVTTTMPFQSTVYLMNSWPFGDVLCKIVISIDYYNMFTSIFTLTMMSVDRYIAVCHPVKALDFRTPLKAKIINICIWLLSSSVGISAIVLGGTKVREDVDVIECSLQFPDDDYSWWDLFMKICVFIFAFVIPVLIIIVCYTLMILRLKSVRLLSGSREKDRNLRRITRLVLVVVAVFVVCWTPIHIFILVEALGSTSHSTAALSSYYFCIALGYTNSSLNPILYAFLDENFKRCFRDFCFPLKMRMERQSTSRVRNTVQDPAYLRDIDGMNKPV

Compound: Cc1cc(O)cc(C)c1C[C@H](N)C(=O)N[C@@H]1CCNc2ccc(Cc3ccccc3)cc21.O=C(O)C(F)(F)F
- MPE (Mus musculus [1]): 100%
- Time (Mus musculus [2]): 120 min
- logP [3]: 3.8

Compound: CC(=O)N1CC[C@@H](NC(=O)[C@@H](N)Cc2c(C)cc(O)cc2C)c2cc(CN3CCc4ccccc4C3)ccc21.O=C(O)C(F)(F)F
- Efficacy [4]: inactive
- Efficacy [5]: 96%
- EC50 ([6]; read-out: EC50): 190 nM
- Efficacy [7]: 41%
- EC50 ([8]; c6): Not Active
- MPE (Mus musculus [1]): 100%
- EC50 (Mu-type opioid receptor [9]): 6 nM
- Ratio Ki (Rattus norvegicus): 5
- Ki [10]: 0.78 nM
- Ki [11]: 0.89 nM
- Ki (Mu-type opioid receptor [12]): 0.19 nM
- Time (Mus musculus [2]): 240 min
- logP [3]: 3.2

Compound: Cc1cc(O)cc(C)c1C[C@H](N)C(=O)N[C@@H]1CCN(S(C)(=O)=O)c2ccc(Cc3ccccc3)cc21.O=C(O)C(F)(F)F
- Efficacy [4]: 22%
- Efficacy [5]: 98%
- EC50 ([6]; read-out: EC50): 121 nM
- Efficacy [7]: 60%
- EC50 ([8]; read-out: EC50): 12 nM
- MPE (Mus musculus [1]): 100%
- EC50 (Mu-type opioid receptor [9]): 0.23 nM
- Ratio Ki (Rattus norvegicus): 7
- Ki [10]: 8 nM
- Ki [11]: 0.41 nM
- Ki (Mu-type opioid receptor [12]): 0.06 nM
- Time (Mus musculus [2]): 60 min
- logP [3]: 3.3

Compound: Cc1cc(O)cc(C)c1C[C@H](N)C(=O)N[C@@H]1CCN(C(=O)c2ccccc2)c2ccc(Cc3ccc4ccccc4c3)cc21.O=C(O)C(F)(F)F
- Efficacy [5]: 57%
- EC50 ([6]; cho): Not Active
- Efficacy [7]: inactive
- EC50 ([8]; c6): Not Active
- MPE (Mus musculus [1]): 100%
- EC50 (Mu-type opioid receptor [9]): 7.9 nM
- Ki [10]: 160 nM
- Ki [11]: 0.46 nM
- Ki (Mu-type opioid receptor [12]): 0.26 nM
- Time (Mus musculus [2]): 150 min

Compound: Cc1cc(O)cc(C)c1C[C@H](N)C(=O)N[C@@H]1CCN(C(=O)c2ccccc2)c2ccc(Cc3ccc4c(c3)OCCO4)cc21.O=C(O)C(F)(F)F
- Efficacy [4]: inactive
- Efficacy [5]: inactive
- EC50 ([6]; read-out: EC50): > 500 nM
- Efficacy [7]: 60%
- EC50 ([8]; c6): Not Active
- MPE (Mus musculus [1]): inactive
- Activity [13]: inactive
- Ratio Ki (Rattus norvegicus): 0.2
- Ki [10]: 240 nM
- Ki [11]: 0.22 nM
- Ki (Mu-type opioid receptor [12]): 1.5 nM
- logP [3]: 4.4

Compound: Cc1cc(O)cc(C)c1C[C@H](N)C(=O)N[C@@H]1CCN(S(C)(=O)=O)c2ccc(CN3CCc4ccccc4C3)cc21.O=C(O)C(F)(F)F
- Efficacy [4]: inactive
- Efficacy [5]: 114%
- EC50 ([6]; read-out: EC50): 45 nM
- Efficacy [7]: 51%
- EC50 ([8]; c6): Not Active
- MPE (Mus musculus [1]): 100%
- EC50 (Mu-type opioid receptor [9]): 0.12 nM
- Ratio Ki (Rattus norvegicus): 9
- Ki [10]: 1.1 nM
- Ki [11]: 0.98 nM
- Ki (Mu-type opioid receptor [12]): 0.11 nM
- Time (Mus musculus [2]): 90 min
- logP [3]: 3.1
- Activity [14]: 100%
- Ke [15]: 0.85 nM

Compound: CC(=O)N1CC[C@@H](NC(=O)[C@@H](N)Cc2c(C)cc(O)cc2C)c2cc(Cc3cnc4ccccc4c3)ccc21.O=C(O)C(F)(F)F
- Efficacy [4]: 35%
- Efficacy [5]: 76%
- EC50 ([6]; cho): Not Active
- Efficacy [7]: inactive
- EC50 ([8]; read-out: EC50): 5.8 nM
- MPE (Mus musculus [1]): 60%
- EC50 (Mu-type opioid receptor [9]): 1.1 nM
- Ratio Ki (Rattus norvegicus): 1
- Ki [10]: 53 nM
- Ki [11]: 0.2 nM
- Ki (Mu-type opioid receptor [12]): 0.15 nM
- logP [3]: 3.2

Compound: CC(=O)N1CC[C@@H](NC(=O)[C@@H](N)Cc2c(C)cc(O)cc2C)c2cc(Cc3ccc4c(c3)OCCO4)ccc21.O=C(O)C(F)(F)F
- Efficacy [4]: inactive
- Efficacy [5]: 45%
- EC50 ([6]; cho): Not Active
- Efficacy [7]: inactive
- EC50 ([8]; c6): Not Active
- MPE (Mus musculus [1]): 75%
- EC50 (Mu-type opioid receptor [9]): 13 nM
- Ratio Ki (Rattus norvegicus): 2
- Ki [10]: 142 nM
- Ki [11]: 0.83 nM
- Ki (Mu-type opioid receptor [12]): 0.38 nM
- logP [3]: 3.1

Compound: Cc1cc(O)cc(C)c1C[C@H](N)C(=O)N[C@@H]1CCN(S(C)(=O)=O)c2ccc(Cc3cc4ccccc4o3)cc21.O=C(O)C(F)(F)F
- Efficacy [4]: inactive
- Efficacy [5]: 102%
- EC50 ([6]; read-out: EC50): > 500 nM
- Efficacy [7]: 61%
- EC50 ([8]; c6): Not Active
- MPE (Mus musculus [1]): inactive
- EC50 (Mu-type opioid receptor [9]): 0.34 nM
- Ratio Ki (Rattus norvegicus): 20
- Ki [10]: 8 nM
- Ki [11]: 1 nM
- Ki (Mu-type opioid receptor [12]): 0.05 nM
- logP [3]: 3.8
